# Fewer inactive variants are shown than the library holds.
# B1: tRNA (parent)
# chain: GUUCCGUUGGCGUAAUGGUAACGCGUCUCCCUCCUAAGGAGAAGACUGCGGGUUCGAGUCCCGUACGGAACG
# Variants of: B1
# Test: yeast fitness relative to wild type (ratio to wild type); higher = fitter; tRNA-Arg(CCU), competitive growth, 37 C, YPD
# Procedure, shortened: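 Genotype frequency changes were the basis for Darwinian fitness relative to wild type. The frequencies came from 100-nucleotide paired-end sequencing of gene amplicons from the start population and each end population of pooled yeast strains with tRNA-Arg(CCU) gene variants at the native locus. Competition ran in YPD at 37°C for 24 hours in six replicates, genotypes needed ≥ 100 starting reads, and estimates < 0.5 were set to 0.5.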
row,Variant,yeast fitness
1,G12A G52A,0.688
2,G12A C27U G67A,0.571
3,G12A C30G,0.689
4,C11U U19G C66A,0.54
5,G12C G18C G25A C66U,≤ 0.5
6,C11U U32G U54A G67C,≤ 0.5
7,G12A C60A,0.579
8,G12A C60U,0.777
9,C11U U64C,0.879
10,C11U U64A,0.71
11,G12A U13G G67A,≤ 0.5
12,G12A G23A U28G C49U G56C A65U,0.526
13,G12C A43U U59A A69G,≤ 0.5
14,C11U U28C C29G G67A,≤ 0.5
15,G12A U13C U16A U19G G23A G58A G68A,≤ 0.5
16,G12C A20U A21G C22G G50A C61A,≤ 0.5
17,G12A U59A,0.8
18,G12C A21U G50C A70C,≤ 0.5
19,G12C A45C C61A,0.686
20,G12A C30G C46G,≤ 0.5
21,G12C G17A C34G A40U A42U G67C,≤ 0.5

row,Variant,yeast fitness
1,C11U U19C C31A G50U C62G,≤ 0.5
2,G12C C34G,0.696
3,C11U G44A C49U,0.81
4,U13A A45G,0.92
5,G12A C46G,1
6,G12A G18C A42U A70G,0.598
7,C11U G68C,0.814
8,C11U G68U,0.898
9,G12A C29A A42U A45U C61G,≤ 0.5
10,G12C U32G C33G G67C,≤ 0.5
11,G12A U26A C30G C33U,≤ 0.5
12,G12C A57C,0.545
13,C11U U13A C30U G38C C49A,≤ 0.5
14,C11U U26G U35C G63A A70G,≤ 0.5
15,G12A C22A A36G A37G A57U,≤ 0.5
16,U13A A14C C22A,≤ 0.5
17,G12C C33A,0.682
18,G12C G23C A42U G44C U54A,≤ 0.5
19,C11U U13C A20C C22G,≤ 0.5
20,G12A A21C A70U,0.563
21,G12C C46A G68U,≤ 0.5

row,Variant,yeast fitness
1,G12C U26A C33A C34G A69G,≤ 0.5
2,G12A U13A A65C,≤ 0.5
3,C11U U16A U54C,≤ 0.5
4,U13A A21C U35C G39A A42C A43G C46U A65C,0.55
5,G12A C49U A65C,0.676
6,C11U U47A C60G C62A,≤ 0.5
7,G12A C27U A42U C62U,≤ 0.5
8,G12A G52A U59A A69C A70C,≤ 0.5
9,G12A C27G A36U A65U,≤ 0.5
10,U13A C22G G25C C27U C30G A36G C55A A69U,≤ 0.5
11,C11U U13A G41A A45U G58U C60A,≤ 0.5
12,G12A A15G A65C,≤ 0.5
13,C11U U35A G38A C61G,0.565
14,G12A C27U C49U,0.611
15,G12A A14C C34G,≤ 0.5
16,G12C C27A G38A,0.584
17,G12A C33U A36C C62U,0.553
18,G12C U19G A20C A21C C31U C61A,≤ 0.5
19,G12C A43U A70C,0.521
20,G12A G18A U19C C55U A57C G58C G63A,≤ 0.5
21,G12U A36G,0.758

row,Variant,yeast fitness
1,C11U U28A C33G,0.619
2,G12C A15G A45G G50C A69C,≤ 0.5
3,G12C G18C G67U,≤ 0.5
4,U13A A14G C66U G68C,≤ 0.5
5,C11U G41A,0.902
6,C11U G39U,0.835
7,U13A A15G U16G A57G C61A,≤ 0.5
8,G12A A36C A37C U53G A70C,≤ 0.5
9,U13A A40U A43C,0.693
10,C11U U54A G58C,≤ 0.5
11,U13A A21C U35C G39A A42C A43G C46U,0.63
12,G12C A45U C62G A65G,0.604
13,G12A A43U A45C C49U G67C,≤ 0.5
14,G12A A14G A21G C24G U28G,0.674
15,G12A A15G A43C A65G,≤ 0.5
16,G12C A14U C29U,≤ 0.5
17,C11U U19A C33U G41C A45C,≤ 0.5
18,G12C A15U C24A,0.528
19,C11U U13C C30U A43G,≤ 0.5
20,G12A C24A U26A C31A G67A,≤ 0.5

# — the RNAGym collection of RNA variant scans (doi:10.1126/science.aae0568)
